These results are taken from ChEMBL document CHEMBL1145952, “Hybrid-designed inhibitors of p38 MAP kinase utilizing N-arylpyridazinones” (J Med Chem, 2003).

Experiment [1] has as its target Mitogen-activated protein kinase 14 (Mus musculus, UniProt P47811). Put plainly: Tested in vitro for filter plate binding versus gamma-[33P]ATP in active recombinant murine FLAG-P38 alpha fusion protein (GST-Activating transcription factor-2).
Experiment [2] deals with Mitogen-activated protein kinase 9 (Homo sapiens) (UniProt P45984). Description: Inhibition of recombinant human flag-tagged JNK2-beta-2 at 10000 nM. It is filed as functional. The essentials:
(§1)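 Kinase assay with recombinant human FLAG-tagged JNK2β fusion protein phosphorylating GST-ATF2. Phosphorylated GST-ATF2 detected by HTRF.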

For experiment [3], the target named is T1, MAP kinase p38 (Homo sapiens, UniProt O15264+Q15759+Q16539+P53778). Description: Inhibition of LPS-induced p38-related Tumor necrosis factor alpha release by THP-1 cells at 4000 nM. It is filed as functional, cell-based.
Experiment [4] has as its target Mitogen-activated protein kinase 11 (Mus musculus) (UniProt Q9WUI1). Description: Displacement of [gamma-33P]-ATP from recombinant murine Mitogen-activated protein kinase p38 beta at 5000 nM.
Experiment [5] concerns the target Mitogen-activated protein kinase 11 (Mus musculus, UniProt Q9WUI1). Put plainly: Displacement of [gamma-33P]-ATP binding from active recombinant murine FLAG-Mitogen-activated protein kinase p38 beta fusion protein (GST-ATF2). The essentials:
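Filter-plate binding assay of compound competing with [γ-33P]ATP on active recombinant murine FLAG-tagged p38 fusion protein, with GST-ATF2. IC50 values are the average of two or more separate assays. Repeat determinations differed by ±20% on average.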

Experiment [6] deals with T1, MAP kinase p38. Put plainly: Inhibition of Tumor necrosis factor alpha release from LPS-induced THP-1 cells by ELISA. The format is functional, cell-based. The essentials: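 Human THP-1 monocytic cells stimulated with LPS. Human TNFα in the cell supernatant measured by ELISA.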
Experiment [7] concerns the target Mitogen-activated protein kinase 9 (Homo sapiens) (UniProt P45984). Description: Inhibition of recombinant human flag-tagged JNK2-beta-2 at 5000 nM. The format is functional. In a few lines: as §1
Experiment [8] can be described thus: (§2) Ex vivo inhibition of Mitogen activated protein kinase activated protein 1 hr after 3 mg/kg dose. The format is functional. As to conditions: Mus musculus. The essentials:
(§3)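 BALB/c mice (n = 5 per compound) dosed ip at 3 mg/kg in DMSO/EtOH/PEG400/saline (10:10:60:20). Blood collected 1 h after dosing and murine MAPKAP activity measured ex vivo as % inhibition. Significance versus vehicle assessed at p < 0.05.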

The target of experiment [9] is T1, MAP kinase p38. Put plainly: Inhibition of LPS-induced p38-related Tumor necrosis factor alpha release in human whole blood. It is filed as functional, tissue-based.
Experiment [10] is filed under the species Mus musculus. Put plainly: Tested ex vivo for MAPKAP inhibition, activity expressed as plasma concentration. The format is functional, organism-based. The essentials: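 Mice dosed ip at 3 mg/kg and plasma taken 1 h after dosing. Plasma compound level determined by bioassay: plasma was diluted in the p38 inhibition assay to find the dilution giving 50% inhibition (EC50). Concentration = free-compound p38 IC50 × 1/dilution factor.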

Experiment [11] deals with Mitogen-activated protein kinase 14 (Mus musculus) (UniProt P47811). Description: Inhibition of [gamma-33P]-ATP binding to recombinant murine p38 alpha at 100 nM.
Mitogen-activated protein kinase 14 (Mus musculus), sequence (P47811 whole entry): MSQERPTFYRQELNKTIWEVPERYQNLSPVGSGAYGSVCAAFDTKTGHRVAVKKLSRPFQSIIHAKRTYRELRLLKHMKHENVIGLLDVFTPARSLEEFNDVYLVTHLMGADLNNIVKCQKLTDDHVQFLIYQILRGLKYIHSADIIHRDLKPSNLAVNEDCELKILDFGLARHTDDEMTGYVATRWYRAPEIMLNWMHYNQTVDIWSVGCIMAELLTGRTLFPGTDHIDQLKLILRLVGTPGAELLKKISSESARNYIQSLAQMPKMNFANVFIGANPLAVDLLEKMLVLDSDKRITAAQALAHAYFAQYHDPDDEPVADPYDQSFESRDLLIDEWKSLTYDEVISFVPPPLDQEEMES
Experiment [12] concerns the target Mitogen-activated protein kinase 9 (Homo sapiens) (UniProt P45984). Description: Inhibition of recombinant human flag-tagged JNK2-beta-2 at 1000 nM. The format is functional. The essentials:
as §1

The target in experiment [13] is Mitogen-activated protein kinase 11 (Mus musculus) (UniProt Q9WUI1). Description: Displacement of [gamma-33P]-ATP from recombinant murine Mitogen-activated protein kinase p38 beta at 100 nM.
Mitogen-activated protein kinase 11 (Mus musculus), sequence (Q9WUI1 whole entry, the tested form may be a part): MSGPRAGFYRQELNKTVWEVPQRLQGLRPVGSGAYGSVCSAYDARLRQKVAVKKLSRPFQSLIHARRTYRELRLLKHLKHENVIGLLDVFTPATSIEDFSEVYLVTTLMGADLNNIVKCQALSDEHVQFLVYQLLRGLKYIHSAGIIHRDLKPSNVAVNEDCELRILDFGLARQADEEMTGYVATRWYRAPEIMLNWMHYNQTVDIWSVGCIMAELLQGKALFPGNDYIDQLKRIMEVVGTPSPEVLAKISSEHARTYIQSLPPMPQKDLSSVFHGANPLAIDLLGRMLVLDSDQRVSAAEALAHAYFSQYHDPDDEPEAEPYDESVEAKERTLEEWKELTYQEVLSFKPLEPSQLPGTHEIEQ
Experiment [14] addresses T1, MAP kinase p38. Description: Inhibition of LPS-induced p38-related Tumor necrosis factor alpha release in human whole blood at 4000 nM. The format is functional, tissue-based.
Experiment [15] relates to Mus musculus. Put plainly: Tested ex vivo for MAPKAP plasma concentration at 1 hr after dosing. It is filed as functional, organism-based. In a few lines:
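BALB/c mice (n = 5) given 3 mg/kg ip in DMSO/EtOH/PEG400/saline (10:10:60:20); blood drawn 1 h post-dose. Plasma level determined by bioassay: serial plasma dilutions run in the p38 inhibition assay, and the compound's free p38 IC50 multiplied by 1/(plasma dilution giving 50% inhibition, EC50).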

Experiment [16] concerns Mus musculus. The experiment is described as §2. The format is functional, organism-based. Further details: dose 3 mg/kg. In a few lines: as §3

The structures appear in SMILES notation.

Mitogen-activated protein kinase 11, sequence (Q9WUI1 whole entry, the tested form may be a part): as above
Mitogen-activated protein kinase 9 (Homo sapiens), sequence (P45984 whole entry, looked up, the tested form may be a part): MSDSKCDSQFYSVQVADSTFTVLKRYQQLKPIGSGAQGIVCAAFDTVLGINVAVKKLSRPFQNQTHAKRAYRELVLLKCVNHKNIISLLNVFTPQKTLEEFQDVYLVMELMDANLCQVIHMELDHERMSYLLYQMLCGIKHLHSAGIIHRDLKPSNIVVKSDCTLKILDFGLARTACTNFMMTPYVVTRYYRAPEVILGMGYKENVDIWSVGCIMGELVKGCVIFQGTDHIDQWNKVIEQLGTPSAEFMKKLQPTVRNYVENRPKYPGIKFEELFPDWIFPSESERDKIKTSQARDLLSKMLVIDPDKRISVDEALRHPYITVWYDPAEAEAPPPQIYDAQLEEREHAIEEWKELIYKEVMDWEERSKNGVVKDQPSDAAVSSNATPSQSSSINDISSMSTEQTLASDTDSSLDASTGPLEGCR
Mitogen-activated protein kinase 14, sequence (P47811 whole entry, the tested form may be a part): as the sequence (P47811 whole entry) above

Consider `O=c1ccc(-c2c(-c3cccc(C(F)(F)F)c3)nc3ccccn23)nn1-c1c(Cl)cccc1Cl`, for which the half-maximal inhibitory concentration (IC50) in experiment [1] came out at 1000 nM. Also, the inhibition in experiment [2] was found to be 0%; in experiment [3], 41%; in [4], 50%.

Take `O=c1ccc(-c2c(-c3ccc(F)cc3Cl)nc3ccccn23)nn1-c1c(Cl)cccc1Cl`: the IC50 in experiment [1] stood at 14 nM; in [5] it was 64 nM; in experiment [6], 161 nM. Also, the inhibition in [2] was 23%.

For the molecule `Cc1ccccc1-n1nc(-c2c(-c3ccc(F)cc3Cl)nc3ccccn23)ccc1=O`, the inhibition in [7] came out at 16%. Further, the half-inhibitory concentration (IC50) amounted to 9 nM in experiment [1], 100 nM in experiment [9], 28 nM in [5] and 20 nM in experiment [6]. In experiment [8], testing at 3 mg/kg gave an inhibition in vivo of 42%. Further, the Concentration in experiment [10] is 810 nM.

With `O=c1ccc(-c2c(-c3cccc(Cl)c3Cl)nc3ccccn23)nn1-c1c(Cl)cccc1Cl`, the inhibition amounted to 14% in experiment [7] and 65% in experiment [3]. For the same molecule, the IC50 was determined as 270 nM in experiment [1] and 890 nM in [5].

For `O=C1CCC(c2c(-c3cccc(C(F)(F)F)c3)nc3ccccn23)=NN1c1ccccc1Cl`, the results for the 50% inhibitory concentration (IC50) in experiment [1] and in experiment [5] were 171 nM and 355 nM, respectively. In addition, the inhibition was found to be 0% in experiment [2] and 72% in [3].

Take `Cc1ccccc1N1N=C(c2c(-c3ccc(F)cc3Cl)nc3ccccn23)CCC1=O`: the inhibition in [7] worked out at 4%. Moreover, the IC50 turned out to be 14 nM in [1], 220 nM in [9], 94 nM in experiment [5] and 22 nM in experiment [6].

In the case of `Cc1ccccc1-n1nc(-c2c(-c3cccc(Cl)c3Cl)nc3ccccn23)ccc1=O`, the IC50 stood at 22 nM in [1], 500 nM in [9], 44 nM in experiment [5] and 6 nM in experiment [6]. In addition, the inhibition in [2] amounted to 15%.

With `O=C1CCC(c2c(-c3ccc(F)cc3Cl)nc3ccccn23)=NN1c1c(Cl)cccc1Cl`, the IC50 was found to be 42 nM in experiment [1], 670 nM in experiment [5] and 180 nM in experiment [6]. In addition, in experiment [2], the inhibition is 0%.

Take `Cc1ccccc1N1N=C(c2c(-c3cccc(Cl)c3Cl)nc3ccccn23)CCC1=O`: the inhibition in [11] was 36%; in experiment [12], 0%; in experiment [13], 33%. The molecule also showed an IC50 in experiment [6] of 170 nM.

Turning to `O=C1CCC(c2c(-c3ccc(F)cc3F)nc3ccccn23)=NN1c1c(Cl)cccc1Cl`, the IC50 in experiment [1] was determined as 8 nM; in experiment [9] it was 205 nM; in [5], 63 nM; in experiment [6] it was 10 nM. In addition, the inhibition in [2] was found to be 22%.

For the molecule `Cc1ccccc1N1N=C(c2c(-c3ccc(F)cc3F)nc3ccccn23)CCC1=O`, the IC50 in [1] was found to be 8 nM; in experiment [9] it was 440 nM; in experiment [5] it was 78 nM; in experiment [6] it was 14 nM. Further, the inhibition in experiment [2] is 4%.

For `O=c1ccc(-c2c(-c3ccc(F)cc3F)nc3ccccn23)nn1-c1c(Cl)cccc1Cl`, the inhibition in [7] was found to be 11%; in [3] it was 89%. Further, the results for the IC50 in experiment [1], in [9] and in [5] were 22 nM, 1000 nM and 112 nM, respectively.

For `O=C1CCC(c2c(-c3cccc(Cl)c3Cl)nc3ccccn23)=NN1c1c(Cl)cccc1Cl`, the figures for the inhibition in experiment [7], in [3] and in experiment [4] were 26%, 59% and 57%, respectively. In addition, the half-inhibitory concentration (IC50) in [1] worked out at 2000 nM.

As to `O=c1ccc(-c2c(-c3ccc(F)cc3Cl)nc3ccccn23)nn1-c1ccccc1Cl`, the concentration for half-maximal inhibition (IC50) in [1] was determined as 76 nM; in experiment [5] it was 171 nM; in experiment [6], 161 nM. For the same molecule, the inhibition in experiment [2] was determined as 0%.

Regarding `O=c1ccc(-c2c(-c3ccc(F)cc3)nc3ccccn23)nn1-c1c(Cl)cccc1Cl`, the concentration for half-maximal inhibition (IC50) in experiment [1] is 49 nM; in experiment [5], 153 nM; in [6] it was 70 nM. The inhibition in [2] was 40%; in experiment [14], 60%.

Consider `O=C1CCC(c2c(-c3ccc(F)cc3Cl)nc3ccccn23)=NN1c1ccccc1Cl`, for which the IC50 in experiment [1] was 208 nM; in experiment [5], 2600 nM; in [6] it was 400 nM. The inhibition in experiment [2] worked out at 0%.

As to `O=c1ncn2nc(Sc3ccc(F)cc3F)ccc2c1-c1c(Cl)cccc1Cl`, in experiment [15], the Concentration amounted to 1730 nM. In addition, the inhibition in experiment [16] came out at 29%.

`Cc1ccccc1-n1nc(-c2c(-c3ccc(F)cc3F)nc3ccccn23)ccc1=O`: the inhibition in [7] was 15%. In addition, the IC50 in experiment [1] turned out to be 26 nM; in [9], 870 nM; in [5], 140 nM; in experiment [6], 68 nM.

For `O=c1ccc(-c2c(-c3cccc(C(F)(F)F)c3)nc3ccccn23)nn1-c1ccccc1Cl`, the IC50 in [1] was found to be 344 nM. The molecule further yielded an inhibition in experiment [3] of 48%.
